One assay concerns HT-29. As to the kind of experiment: Cytotoxicity against human HT-29 cells after 48 hrs by MTT assay. The format is functional, cell-based. The conditions noted are these: HT-29, 48 h. A digest of the protocol:
(§1)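 Cells grown in DMEM with 10% FBS at 37 °C under humidified 5% CO2. HeLa seeded at 3,000/well and HT29 at 12,500/well, then allowed 24 h before exposure to varying compound concentrations for 48 h. Viability read by MTT; IC50 values derived from duplicate experiments.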

The subject of a further assay is HeLa. As to the kind of experiment: Cytotoxicity against human HeLa cells after 48 hrs by MTT assay. In kind it is functional, cell-based. The method in brief:
as §1
(Tetrazolium assays rely on reduction of a dye to a coloured formazan, in cell work by metabolically active cells.)

Broadly, the pIC50 is the negative decadic logarithm of the IC50, by convention in mol/L. High values mean a low IC50, low ones a high IC50.

pIC50: −log10 of the molar value.

With `CO[C@@H]1[C@@H](OC)[C@H](C)O[C@@H](O[C@@H]2C[C@H]3O[C@@](O)(C2)[C@@H](C)C(=O)O[C@@H](/C=C/C=C/Br)C[C@@H](C)/C=C\C[C@H](O)[C@@H]3C)[C@@H]1OC`, the negative logarithm of the IC50 (pIC50) in the assay on HT-29 was 4.42; in the assay with HeLa it was 4.48.
The corresponding values for `CO[C@@H]1[C@@H](OC)[C@H](C)O[C@@H](O[C@@H]2C[C@@H]3CC[C@@H](C)[C@H](O)C[C@@](C)(CC/C=C/C=C/Br)OC(=O)C[C@](O)(C2)O3)[C@@H]1OC` are 4.89 and 5.03.
With `CO[C@@H]1[C@@H](OC)[C@H](C)O[C@@H](O[C@@H]2C[C@@H]3CC[C@@H](C)[C@H](O)C[C@@](C)(CC/C=C/C=C\Br)OC(=O)C[C@](O)(C2)O3)[C@@H]1OC`, the pIC50 is less than 4.00 with HT-29 and 4.28 in the assay with HeLa.
Consider `CC[C@H](C)[C@@H]1NC(=O)CNC(=O)c2csc(n2)[C@H](C(C)C)OC(=O)C(C)(C)[C@H](CCCC(C)(Cl)Cl)OC(=O)c2csc1n2` [27-DEOXYLYNGBYABELLIN A], for which the figures for the pIC50 in the assay on HT-29 and in the assay on HeLa were 7.92 and 8.14, respectively.
The corresponding values for `CC[C@H](C)[C@@H]1NC(=O)CNC(=O)c2csc(n2)[C@H](C(C)(C)O)OC(=O)C(C)(C)[C@H](CCCC(C)(Cl)Cl)OC(=O)c2csc1n2` [LYNGBYABELLIN A] are 7.33 and 7.66.
For `CC(C)[C@@H]1NC(=O)CNC(=O)[C@@H]2CSC(=N2)[C@H](C(C)(C)O)OC(=O)C(C)(C)[C@H](CCCC(C)(Cl)Cl)OC(=O)c2csc1n2` [LYNGBYABELLIN B] the same measures were 5.96 and 6.15.
For `CCCC(=O)N[C@@H](C(C)C)[C@@H](CC(=O)O[C@@H]1COC(=O)c2csc(n2)[C@@H]([C@@](C)(O)CC)OC(=O)[C@@H](C)[C@H](CCCC(C)(Cl)Cl)OC(=O)c2csc1n2)OC(C)=O` [LYNGBYABELLIN J] the same measures were 7.27 and 7.39.
For `CO[C@@H]1[C@@H](OC)[C@H](C)O[C@@H](O[C@@H]2C[C@H]3O[C@@](O)(C2)[C@H](C)C(=O)O[C@@H](/C=C/C=C/Br)C[C@@H](C)/C=C\C[C@H](O)[C@@H]3C)[C@@H]1OC` [LYNGBYALOSIDE], the results for the pIC50 with HT-29 and with HeLa were 4.43 and 4.46, respectively.

The values above are taken from ChEMBL document CHEMBL1221344, “Cytotoxic halogenated macrolides and modified peptides from the apratoxin-producing marine cyanobacterium Lyngbya bouillonii from Guam” (J Nat Prod, 2010).
